Data: ChEMBL document CHEMBL2150886, “Synthesis of [3β-acetoxy-urs-12-en-28-oyl]-1-monoglyceride and investigation on its anti tumor effects against BGC-823” (Bioorg Med Chem, 2011)
Activity calls are given as the source filed them. The calls are words filed in the database; no cut-off is given here.

Assays:
[1] = test system: Mus musculus; assay: Toxicity in human BGC823 cells xenografted nude mouse assessed as body weight changes at 6 mg/kg, iv treated 5 times on day 1, 4, 7, 10 and day 13 post tumor implant (reference value: 20.21 +/- 1.83 grams); assay type: organism-based, BGC-823; parameters: dose 6 mg/kg, route intravenous; conditions: in vivo
Procedure, shortened: (§1)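 Nude mice (male, 5 weeks, 18–22 g) carried subcutaneous BGC-823 xenografts from 1 × 10⁷ cells. Dosing started at about 200 mm³ tumour volume, with eight mice per group. Each dose was 0.2 mL given iv; the saline control received 0.9% saline. Body weight was recorded on days 1, 4, 7, 10, 13 and 16 of treatment and reported as mean ± SD, n = 8.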

[2] = test system: Mus musculus; assay: Toxicity in human BGC823 cells xenografted nude mouse assessed as body weight changes at 30 mg/kg, iv treated 5 times on day 1, 4, 7, 10 and day 13 post tumor implant (reference value: 20.21 +/- 1.83 grams); assay type: organism-based, BGC-823; parameters: dose 30 mg/kg, route intravenous; conditions: in vivo; procedure, shortened: as §1
[3] = test system: BGC-823; assay: Induction of apoptosis in human BGC823 cells assessed as early apoptotic cell population at 30 uM by annexinV/propidium iodide staining (reference value: 1.9%); assay type: functional
[4] = test system: BGC-823; assay: Induction of apoptosis in human BGC823 cells assessed as necrotic damaged cell population at 20 uM by annexinV/propidium iodide staining (reference value: 0.5%; assay type: functional
[5] = test system: Mus musculus; assay: Toxicity in human BGC823 cells xenografted nude mouse assessed as body weight changes at 6 mg/kg, iv treated […] on day 1, 4, 7, 10, 13 and day 16 post tumor implant (reference value: 20.12 +/- 1.52 grams); assay type: organism-based, BGC-823; parameters: dose 6 mg/kg, route intravenous; conditions: in vivo
[6] = test system: BGC-823; assay: Induction of apoptosis in human BGC823 cells assessed as late apoptotic cell population at 10 uM by annexinV/propidium iodide staining (reference value: 2.1%); assay type: functional
[7] = Cytotoxicity against human GES-1 cells incubated for 48 hrs by MTT assay; assay type: cell-based; conditions: GES1, 48 h
Procedure, shortened: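 Cells were grown in RPMI-1640 with 10% heat-inactivated FCS at 37 °C under 5% CO₂, seeded at 5 × 10³ per well and left 24 h. Compounds in DMSO were diluted in medium to 0.5% final DMSO; controls received 0.5% DMSO. Exposure was 24–72 h, followed by MTT for 4 h, formazan dissolved in DMSO, and A570. Six wells per sample; IC₅₀ taken at 50% inhibition; ≥3 repeats.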

[8] = test system: BGC-823; assay: Induction of apoptosis in human BGC823 cells assessed as early apoptotic cell population at 20 uM by annexinV/propidium iodide staining (reference value: 1.9%); assay type: functional
[9] = test system: BGC-823; assay: Induction of apoptosis in human BGC823 cells assessed as necrotic damaged cell population at 40 uM by annexinV/propidium iodide staining (reference value: 0.5%; assay type: functional
[10] = test system: BGC-823; assay: Cell cycle arrest in human BGC823 cells assessed as accumulation of cells at subG0/G1 phase incubated for 24 to 72 hrs by propidium iodide staining based flow cytometry; assay type: functional
Procedure, shortened: (§2)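 BGC-823 cells were exposed to 20 µM for 24, 48 or 72 h, or to 10, 20 or 40 µM for 48 h. About 10⁶ cells were harvested and stained with propidium iodide using a cell cycle kit, then analysed by flow cytometry. Percentages were read for sub-G0/G1, G0/G1, S and G2/M. Each experiment was run at least three times; mean ± SD.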

[11] = test system: Mus musculus; assay: Toxicity in human BGC823 cells xenografted nude mouse assessed as body weight changes at 6 mg/kg, iv treated on day 1 post tumor implant (reference value: 19.69 +/- 1.21 grams); assay type: organism-based, BGC-823; parameters: dose 6 mg/kg, route intravenous; conditions: in vivo
[12] = test system: BGC-823; assay: Antitumor activity against human BGC823 cells xenografted in nude mouse assessed as reduction in tumor volume at 30 mg/kg, iv dosed 5 times; assay type: functional; parameters: scale not given: the % may be the effect or the level left
Procedure, shortened: (§3)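 Male nude mice (5 weeks, 18–22 g) inoculated subcutaneously with 1 × 10⁷ BGC-823 cells. At about 200 mm³ tumours, animals were randomised into four groups of eight. Each received 0.2 mL iv by tail vein; controls got 0.9% saline. Tumour volume was measured daily as 0.5 × length × width²; tumours were weighed at the end. Values are mean ± SD, n = 8.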

[13] = test system: BGC-823; assay: Induction of apoptosis in human BGC823 cells assessed as induction of DNA fragmentation at 10 to 40 uM incubated for 48 hrs by alkaline comet assay; assay type: functional, cell-based
Procedure, shortened: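 Alkaline comet assay on about 10⁵ BGC-823 cells after 48 h at 37 °C with 10, 20 or 40 µM. Cells with diffuse fan-like tails and small heads were scored as apoptotic; large defined heads with minimal DNA diffusion were scored as normal.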

[14] = test system: BGC-823; assay: Reduction in BCL-2 protein expression in human BGC823 cells at 1o to 40 uM incubated for 48 hrs by Western blotting; assay type: functional, cell-based
Procedure, shortened: (§4)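 BGC-823 cells were treated with 10, 20 or 40 µM for 48 h, detached with trypsin/EDTA, and more than 10⁶ cells were lysed. Protein was quantified by Bradford, and 150–200 µg per lane was run on 12.5% SDS-PAGE and transferred to PVDF. Antibodies: Survivin 1:1000, Bcl-2 1:200, β-actin 1:1000; HRP secondary 1 h; ECL detection. Expression was quantified relative to control.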

[15] = test system: BGC-823; assay: Reduction in survivin protein expression in human BGC823 cells at 10 uM incubated for 48 hrs by Western blotting; assay type: functional; procedure, shortened: as §4
[16] = test system: BGC-823; assay: Reduction in survivin protein expression in human BGC823 cells at 40 uM incubated for 48 hrs by Western blotting; assay type: functional; procedure, shortened: as §4
[17] = test system: BGC-823; assay: Cell cycle arrest in human BGC823 cells assessed as accumulation of cells at subG0/G1 phase at 20 uM incubated for 24 hrs by propidium iodide staining based flow cytometry (Rvb= 0.66%); assay type: functional; procedure, shortened: as §2
[18] = test system: BGC-823; assay: Antitumor activity against human BGC823 cells xenografted in nude mouse assessed as reduction in tumor volume at 6 mg/kg, iv dosed 5 times; assay type: functional; parameters: scale not given: the % may be the effect or the level left; procedure, shortened: as §3
[19] = test system: Mus musculus; assay: Toxicity in human BGC823 cells xenografted nude mouse assessed as body weight changes at 30 mg/kg, iv treated 5 times on day 1, 4, 7, 10, 13 and day 16 post tumor implant (reference value: 20.12 +/- 1.52 grams); assay type: organism-based, BGC-823; parameters: dose 30 mg/kg, route intravenous; conditions: in vivo; procedure, shortened: as §1
[20] = test system: BGC-823; assay: Induction of apoptosis in human BGC823 cells assessed as early apoptotic cell population at 40 uM by annexinV/propidium iodide staining (reference value: 1.9%); assay type: functional
[21] = test system: BGC-823; assay: Induction of apoptosis in human BGC823 cells assessed as viable cell population at 20 uM by annexinV/propidium iodide staining (reference value: 95.5%); assay type: functional
[22] = test system: BGC-823; assay: Reduction in survivin protein expression in human BGC823 cells at 20 uM incubated for 48 hrs by Western blotting; assay type: functional; procedure, shortened: as §4
[23] = test system: BGC-823; assay: Induction of apoptosis in human BGC823 cells assessed as late apoptotic cell population at 40 uM by annexinV/propidium iodide staining (reference value: 2.1%); assay type: functional
[24] = test system: BGC-823; assay: Induction of apoptosis in human BGC823 cells assessed as increase in caspase 3 activity at 20 uM incubated for 48 hrs relative to untreated control; assay type: functional
Procedure, shortened: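 BGC-823 cells were exposed to 0, 10 or 20 µM for 48 h, detached with trypsin/EDTA and washed in cold PBS. About 10⁶ cells were lysed, and the lysate was incubated 1 h with Ac-DEVD-pNA, with cleavage read at 405 nm. Activity was normalised to Bradford protein and expressed relative to the untreated control. Mean ± SD of three independent experiments.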

[25] = test system: BGC-823; assay: Induction of apoptosis in human BGC823 cells assessed as late apoptotic cell population at 20 uM by annexinV/propidium iodide staining (reference value: 2.1%); assay type: functional

CC(=O)O[C@H]1CC[C@]2(C)[C@H]3CC=C4[C@@H]5[C@@H](C)[C@H](C)CC[C@]5(C(=O)OCC(O)CO)CC[C@@]4(C)[C@]3(C)CC[C@H]2C1(C)C (stereo not given in full)
Activity [1]: 20.07 g
Activity [2]: 19.69 g
Activity [3]: 45.1%
Activity [4]: 0.1%
Activity [5]: 20.09 g
Activity [6]: 2.6%
IC50 [7]: 155 µM
Activity [8]: 19.4%
Activity [9]: 2.3%
Activity [10]: Dose-dependent effect
Activity [11]: 19.21 g
Activity [12]: 41.9%
Activity [13]: Dose-dependent effect
Activity [14]: Active
Activity [15]: 37.6%
Activity [16]: 53.1%
Activity [17]: 3.71%
Activity [18]: 29.3%
Activity [19]: 19.57 g
Activity [20]: 7.4%
Activity [21]: 72.2%
Activity [22]: 43.1%
Activity [23]: 89.5%
fold change (FC) [24]: 3.65
Activity [25]: 2.3%
